The values that follow come from ChEMBL document CHEMBL1123749, “O-carbamoylsalicylates: agents for modification of hemoglobins” (J Med Chem, 1987).

What all share (type): functional
Assay [1] can be described thus: Effect of compound on oxygen affinity, was expressed as P50 (mmHg) at 5 mM concentration in the presence of Inositol hexa phosphate (IHP). The method in brief:
(§1)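 Human hemoglobin A (1.0 mM) treated with reagent in 0.1 M Tris-HCl buffer, pH 7.3, at 37 °C for 2 h. Extent of modification and oxygen affinity (p50, mm) then determined by a previously described method; p50 read with and without inositol hexaphosphate. Reagent concentration uncertain for some compounds owing to incomplete solubility.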

Assay [2] is described as follows: Effect of compound on modification of oxy form of hemoglobin was expressed as percent modification at 10 mM concentration. The method in brief:
as §1

Assay [3] can be described thus: Effect of compound on oxygen affinity, was expressed as P50 (mmHg) at 5 mM concentration in the absence of Inositol hexa phosphate (IHP). The essentials: as §1
Assay [4] can be described thus: Effect of compound on modification of oxy form of hemoglobin was expressed as percent modification at 5 mM concentration. The essentials:
as §1

Assay [5] can be described thus: Effect of compound on oxygen affinity, was expressed as P50 (mmHg) at 10 mM concentration in the presence of 2 mM Inositol hexa phosphate (IHP). The essentials: (§2)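 Hemoglobin A (1.0 mM) incubated with carbamate reagent in 0.1 M Tris-HCl, pH 7.3, at 37 °C for 2 h. Extent of modification and oxygen affinity (p50, mmHg) then measured by a previously described method. Oxygen binding was read with and without inositol hexaphosphate. At 10 mM, reagent concentration is uncertain for some compounds because of incomplete solubility.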

The nature of assay [6]: Effect of compound on oxygen affinity, was expressed as P50 (mmHg) at 10 mM concentration in the absence of Inositol hexa phosphate (IHP). The essentials: as §2
Assay [7] is described as follows: Effect of compound on modification of deoxy form of hemoglobin was expressed as percent modification at 5 mM concentration. The method in brief: as §1
A short description of assay [8]: Effect of compound on modification of oxy form of hemoglobin was expressed as percent modification at 10 mM concentration, concentration is uncertain due to incomplete solubility. The essentials:
as §2

Assay [9] in a line: Effect of compound on oxygen affinity, expressed as P50 (mmHg) at 5 mM concentration in the absence of Inositol hexa phosphate (IHP). The essentials:
as §2

A short description of assay [10]: Effect of compound on modification of deoxy form of hemoglobin expressed as percent modification at 5 mM concentration. The method in brief:
as §2

Assay [11] is described as follows: Effect of compound on oxygen affinity, expressed as P50 (mmHg) at 5 mM concentration in the presence of Inositol hexa phosphate (IHP). The method in brief:
as §2

Assay [12] in a line: Effect of compound on modification of oxy form of hemoglobin expressed as percent modification at 10 mM concentration. The method in brief:
as §2

The nature of assay [13]: Effect of compound on oxygen affinity, expressed as P50 (mmHg) at 10 mM concentration in the presence of 2 mM Inositol hexa phosphate (IHP). The method in brief: as §2
Assay [14] can be described thus: Effect of compound on modification of oxy form of hemoglobin expressed as percent modification at 5 mM concentration. The method in brief:
as §2

Assay [15] is described as follows: Effect of compound on oxygen affinity, expressed as P50 (mmHg) at 10 mM concentration in the absence of Inositol hexa phosphate (IHP). The essentials: as §2

The structures appear in SMILES notation.

Turning to `COC(=O)c1ccc(OC(N)=O)cc1`, the P50 in assay [1] was determined as 33 mmHg; in assay [3] it was 6 mmHg; in assay [5], 23 mmHg; in assay [6], 6.5 mmHg. Moreover, the figures for the Modification of hemoglobin in assay [2], in assay [4] and in [7] were 89%, 61% and 58%, respectively.

In the case of `CN(C)C(=O)Oc1c(Br)cc(Br)cc1C(=O)OCc1ccccc1`, the P50 amounted to 41 mmHg in assay [1], 6 mmHg in assay [3], 41 mmHg in [5] and 7 mmHg in assay [6]. Moreover, the Modification of hemoglobin in assay [2], in [4] and in [7] was 0% in each case.

With `NC(=O)Oc1ccccc1C(=O)OCc1ccccc1`, the P50 in assay [1] amounted to 37.5 mmHg; in assay [3] it was 6 mmHg. The Modification of hemoglobin is 45% in assay [4] and 46% in assay [7].

With `COC(=O)c1ccccc1OC(N)=O`, the P50 amounted to 35 mmHg in assay [1], 6 mmHg in assay [3], 25 mmHg in [5] and 6 mmHg in [6]. Moreover, the Modification of hemoglobin stood at 83% in [2], 54% in assay [4] and 52% in assay [7].

As for `CN(C)C(=O)Oc1ccccc1C(=O)O`, the Modification of hemoglobin in [8] was 0%. Also, the P50 came out at 42 mmHg in assay [5] and 6 mmHg in assay [6].

As to `CN(C)C(=O)Oc1ccccc1C(=O)OCc1ccccc1`, the P50 amounted to 42 mmHg in assay [1], 6 mmHg in [3], 44 mmHg in [5] and 6 mmHg in assay [6]. For the same compound, the Modification of hemoglobin in assay [2], in assay [4] and in assay [7] was 0% throughout.

Consider `NC(=O)Oc1ccccc1C(=O)O`, for which the P50 in assay [1] was 33 mmHg; in assay [3], 6 mmHg; in assay [5] it was 22 mmHg; in [6], 6 mmHg. The Modification of hemoglobin in assay [2] came to 94%; in assay [4], 62%; in assay [7], 58%.

In the case of `NC(=O)Oc1ccccc1`, the P50 in [9] is 6 mmHg; in assay [11], 39 mmHg; in assay [13], 30 mmHg; in assay [15] it was 5 mmHg. Moreover, the figures for the Modification of hemoglobin in assay [10], in assay [12] and in assay [14] were 40%, 67% and 44%, respectively.
